An excerpt weighted towards active compounds, which were near 4.3% of everything screened.
TAAR1 agonist = agonists of human TAAR1. hit rate 0.99% among 360,000. CHO RD-HGA16 TAAR1, Fluo-8 calcium fluorescence; vehicle wells 0%, saturating PEA agonist 100%. activation, % at 3 µM. Q96RJ0;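 active = activation above the mean activation of all test compounds in the run plus 3 SD, cut at about 38% in these data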
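Benchmarks: low control DMSO, high control PEA (EC100); System: CHO RD-HGA16 cells carrying human TAAR1 plus Gα16; Detection: Fluo-8 fluorescence, 5 s baseline then 140 s kinetic read; Schedule: 17-24 h plating, Fluo-8 75 min 37 °C, 30 min RT; Read-out basis: % activation from peak over basal fluorescence ratio, DMSO-to-PEA scaled.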
MC4R antagonist = antagonists of human melanocortin 4 receptor (MC4R) | MC4R-expressing cells, MTII-stimulated cAMP, LANCE TR-FRET | hit rate 0.48% among 360,000 | inhibition, % at 6.5 µM | P32245;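 active = inhibition above its plate's cutoff, the mean of tested wells on that plate plus 3 SD, cut at about 29% in these data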
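Material: human MC4R-expressing U2OS cells. Probe or stimulus: Melanotan II challenge. Dosing: 6.5 µM single dose. Times: 30-min compound, 1-h challenge, 1-h detection, room temperature. Technique: TR-FRET with Eu-cAMP and labeled anti-cAMP, 671 nm. Replication: singlicate.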
HTR2A ag = mouse HTR2A agonism via beta-arrestin recruitment; P35363; CHO-K1 mHTR2A beta-arrestin complementation, luminescence; percent of 30 µM serotonin response; activation, % at 7.6 µM; hit rate 0.66% among 360,000; AID 624169;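 active = activation above a run cutoff, the mean activation of all tested compounds plus 3 SD, cut at about 14% in these data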
B2AR ag = agonists of human beta-2 adrenergic receptor inducing internalization. Am2.2-beta2AR cells, FAP receptor internalization, flow cytometry. hit rate 0.43% among 340,000. response, % (test concentration not listed). AID 504454. P07550;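 active = response above a set limit, near 3 SD of response in nonfluorescent compounds, cut at about 42% in these data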
Target sequence (P07550 whole entry, looked up): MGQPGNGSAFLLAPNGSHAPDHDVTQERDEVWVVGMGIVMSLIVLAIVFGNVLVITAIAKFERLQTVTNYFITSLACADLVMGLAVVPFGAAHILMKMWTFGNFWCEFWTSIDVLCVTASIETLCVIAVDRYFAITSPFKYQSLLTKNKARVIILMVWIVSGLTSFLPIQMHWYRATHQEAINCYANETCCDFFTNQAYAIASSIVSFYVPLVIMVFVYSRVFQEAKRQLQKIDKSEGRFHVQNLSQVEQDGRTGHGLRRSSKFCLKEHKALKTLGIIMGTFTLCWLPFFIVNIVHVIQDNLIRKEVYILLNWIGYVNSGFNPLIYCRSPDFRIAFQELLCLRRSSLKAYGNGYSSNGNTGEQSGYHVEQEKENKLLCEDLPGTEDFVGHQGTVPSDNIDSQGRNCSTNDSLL
TAAR1 antagonist = antagonists of human TAAR1; Q96RJ0; CHO RD-HGA16 TAAR1, Fluo-8 calcium fluorescence, antagonist; inhibition, % at 3 µM; hit rate 1.5% among 360,000; AID 624466;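 active = inhibition above a per-plate cutoff, the mean inhibition of test compounds on that plate plus 3 SD, cut at about 49% in these data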
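System: CHO RD-HGA16 cells bearing hTAAR1. Reagent: EC80 β-phenethylamine stimulus. Schedule: seeding 17-24 h prior, 75-min 37 °C, 30-min RT dye loading. Signal: Fluo-8 intracellular calcium dye fluorescence, real-time kinetic reads. Read-out: % inhibition from peak post-agonist over basal fluorescence ratio. Benchmarks: vehicle wells and EC80 agonist wells. Replicates: n of 1.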
MC4R barr agon = activates human MC4R beta-arrestin recruitment | P32245 | U2OS MC4R beta-arrestin complementation, luminescence; percent of melanotan II response, DMSO zero | activation, % at 8.9 µM | hit rate 0.98% among 360,000 | AID 540308;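 active = activation above a per-plate cutoff, the mean activation of sample wells on that plate plus 3 SD, cut at about 8% in these data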
cAMP nonselect = U2OS forskolin cAMP inhibition counter-screen; shares compounds with MC4R antagonist; parental U2OS, LANCE TR-FRET; inhibition, % at 6.5 µM; hit rate 26% among 1,600;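 active = mean inhibition over triplicates above the low-control well mean plus 3 SD, set per campaign, cut at about 13% in these data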;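 note: signal is single emission at 671 nm which falls as cellular cAMP rises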
MC4R cAMP antag = human MC4R cAMP antagonism confirmation | inhibition, % at 6.5 µM | MC4R-expressing cells, MTII-stimulated cAMP, TR-FRET | hit rate 27% among 1,600 | shares compounds with MC4R antagonist; in the data active = inhibition above about 29%
Numbers stand for hits; i = inactive; nt = no result given.

SMILES | TAAR1 agonist | MC4R antagonist | HTR2A ag | B2AR ag | TAAR1 antagonist | MC4R barr agon | cAMP nonselect | MC4R cAMP antag
Cc1cccn2c(CN3CCSCC3)c(C(=O)N3CCOCC3)nc12 | i | 29.3 | i | i | i | i | i | i
Cc1cc(C)nc(S/C=C/C(=O)c2ccccc2F)n1 | i | i | i | i | i | i | nt | nt
CCN(CC)C(=O)c1cccc(-c2csc(C(O)c3ccc(OC)cc3)n2)c1 (centres undefined) | i | i | i | nt | i | i | nt | nt
O=C(C=Cc1ccc(O)c(O)c1)NCC(=O)NC(Cc1ccccc1)C(=O)O (centres undefined) | i | nt | nt | nt | i | nt | nt | nt
CC1=C(C(=O)N(C)C)CC(CC(=O)NCCc2ccccn2)C(=O)N1Cc1ccc(C(C)(C)C)cc1 (centres undefined) | i | i | i | nt | i | i | nt | nt
CC(C)c1cc(C(=O)NCc2ccc(F)cc2)c(N)s1 | i | nt | i | nt | i | nt | nt | nt
COc1cc(OC)cc(C(=O)N2CCN(Cc3ccccc3[N+](=O)[O-])CC2)c1 | i | 28.7 | i | i | i | i | i | i
O=C(c1cc(-c2cccc(O)c2)on1)N1CCCC1 | i | 31.4 | i | i | i | i | i | i
Cc1nn(-c2ccccc2)c(Cl)c1CN(C(=O)CCl)c1ccc(Cl)cc1 | i | 40 | i | i | 60 | 11 | i | 47
COC(=O)c1cnn(-c2nc(-c3ccccc3)cs2)c1N | i | i | i | i | i | i | nt | nt
C=CCN(C(=O)CNS(=O)(=O)c1ccccc1)C(C(=O)NCCOC)c1cccnc1 (centres undefined) | i | 29.3 | i | i | i | i | i | i
COc1ccc(/C=N/NC(=O)C2COc3ccccc3O2)cc1OC (centres undefined) | i | 29 | i | i | i | i | i | i
CCn1c(CO)nc2c1c(=O)[nH]c(=O)n2Cc1ccccc1 | i | 31 | i | i | i | i | i | i
O=c1[nH]c(=S)[nH]cc1Oc1ccc(Cl)cc1Cl | i | 36 | i | i | i | i | i | i
COCc1cc(N2CCCCC2)nc(-c2ccccc2)n1 | i | i | i | i | i | i | nt | nt
O=C(CN1C(=O)c2cccc([N+](=O)[O-])c2C1=O)N1CCN(c2ccc(F)cc2)CC1 | i | 34 | i | i | i | i | 27 | 43
COc1ccc(-c2c3c(nc4sc5c(Cl)nc(C)nc5c24)CCC3)cc1 | nt | 41 | i | i | nt | i | 41 | 64
O=C(OCc1c(F)cccc1Cl)c1cnc(Cl)c(Cl)c1 | i | 34 | i | i | i | i | 17 | 43
CCOC(=O)c1ccc(NC(=O)Cn2nc(C)c3ccccc3c2=O)cc1 | i | i | i | i | i | i | nt | nt
O=C(NCC(c1cccs1)N1CCOCC1)c1cnc(Cl)c(Cl)c1 (centres undefined) | i | 30 | i | i | i | i | 17 | 38
COc1ccc(CN2CCNC(=O)C2CC(=O)N2CCc3ccccc3C2)c(OC)c1 (centres undefined) | i | i | i | i | i | i | nt | nt
c1ccc(Cc2cnc(N3CCN(Cc4cccc(-c5ccsc5)n4)CC3)nc2)cc1 | i | nt | nt | nt | i | nt | nt | nt
Cc1ccc(C=NNc2nc3c([nH]2)c(=O)n(C)c(=O)n3C)cc1 | i | 43.1 | i | i | i | i | i | i
O=C(CSCc1ccc(Cl)cc1Cl)Nc1ccccc1C(=O)Nc1ccc(C(=O)O)cc1 | i | 29.9 | i | i | i | i | i | i
CCOC(=O)C1=C(C(=O)OCC)C2N(Cc3ccccc3)c3ccccc3[C@@]23C[C@@H](C(=O)OC)N(S(=O)(=O)c2ccc(C(F)(F)F)cc2)C3=N1 (some centres undefined) | i | nt | nt | nt | i | nt | nt | nt
SMILES | TAAR1 agonist | MC4R antagonist | HTR2A ag | B2AR ag | TAAR1 antagonist | MC4R barr agon | cAMP nonselect | MC4R cAMP antag
CCOC(=O)C1=C(COC(=O)CNS(=O)(=O)c2ccc(C)c(C)c2)NC(=O)NC1C (centres undefined) | i | 30.1 | i | nt | i | i | i | i
COc1ccc(/C=C/C(=O)N(C)CC(=O)Nc2cccc(F)c2)cc1S(=O)(=O)N1CCCCC1 | i | i | i | i | i | i | nt | nt
O=C(Nc1sc2c(c1C(=O)NCC1CCCO1)CCCC2)c1cccs1 (centres undefined) | i | 31 | i | i | i | i | i | i
O=[N+]([O-])c1cc(S(=O)(=O)C(F)(F)F)ccc1Sc1nc2ccccc2[nH]1 | i | 30 | i | i | i | i | i | 40
CCOc1cc(N2CCOCC2)c(OCC)cc1NC(=O)COC(=O)COc1ccc(C#N)cc1 | i | 30.9 | i | i | i | i | i | i
CCc1nc2ccc(C(=O)NCc3ccc4c(c3)OCO4)cn2c1N(C)Cc1cccs1 | i | i | i | nt | i | i | nt | nt
COc1ccc(N2CCN(C3CCCN(S(=O)(=O)c4ccc(C)cc4C)C3)CC2)cc1 (centres undefined) | i | i | i | i | i | i | nt | nt
CN1CCCCC(NC(=O)c2cccc(C(F)(F)F)c2)C1=O (centres undefined) | i | nt | nt | nt | i | nt | nt | nt
Cc1ccc(-n2nc3c(N4CCC(C(=O)NCCc5ccco5)CC4)nnc(C)c3c2C)cc1 | i | i | i | i | i | i | nt | nt
S=c1[nH]nc(-c2ccc3ccccc3n2)n1-c1cc(Cl)cc(Cl)c1 | i | 32 | i | i | i | i | i | i
Cc1ccc(SC[C@H](Cc2ccccc2)N2CCN(CC(C)C)CCC2=O)cc1 | i | i | i | i | i | i | nt | nt
COc1ccc(/C=C2/CCC(CN3CCOCC3)C2=O)cc1 (centres undefined) | i | i | i | i | i | i | nt | nt
Cc1ccc(CNC(=O)c2oc3ccc(S(=O)(=O)N4CCOCC4)cc3c2C)cc1 | i | i | i | i | i | i | nt | nt
CC(C)(C)OC(=O)NCc1ccc(NC(=O)c2nc[nH]c2C(=O)Nc2cc(Br)ccc2F)cc1 | i | nt | i | nt | i | nt | nt | nt
CCc1nnc(NC(=O)c2cc(S(=O)(=O)N(C)c3ccc(OC)cc3)ccc2Cl)s1 | i | i | i | i | i | i | nt | nt
NC(N)=NS(=O)(=O)c1ccc(N/C=C\C(=O)c2ccncc2)cc1 | i | 31 | i | i | i | i | i | i
Cc1cc(C)n(-c2nc(N(c3ccccc3)c3ccccc3)nc(-n3nc(C)cc3C)n2)n1 | nt | 61.8 | i | i | nt | i | i | i
Cc1cc(S(=O)(=O)c2ccc(Cl)cc2)nc(S(=O)(=O)c2ccc(Cl)cc2)c1C#N | i | 38.7 | i | nt | 68.4 | i | 29.2 | i
O=S1(=O)CCSC[C@@H](CN2CCN(c3ccccc3)CC2)N1 | i | nt | nt | nt | i | nt | nt | nt

Source: PubChem
